Rows were chosen to be rich in hits. Some 2.3% of all compounds tested hit in one or more screens of this group.
TRPC6 inhibitor = mouse TRPC6 channel inhibitors, primary screen, cell-based, HEK293, membrane potential dye. B-score at 10 µM. actives 1.1% (n = 310,000). ACh-evoked depolarization; stronger effect = lower value. Short transient receptor potential channel 6 (Mus musculus), Q61143;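 active means B-score under library mean minus 3 SD, initial fluorescence not abnormally high, positive integrated signal ratio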;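 further: B-score derived from integrated fluorescence ratio over the kinetic read; more negative B-score means stronger inhibition of depolarization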
TRPC6 act = mouse TRPC6 channel activators, primary screen, cell-based, HEK293, membrane potential dye; Short transient receptor potential channel 6 (Mus musculus), Q61143; HEK293-TRPC6 membrane potential dye fluorescence; stronger effect = higher value; B-score at 10 µM; actives 0.13% (n = 310,000); AID 2550, 2010;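 active means B-score of the integrated fluorescence ratio above library mean plus 3 SD, and starting fluorescence ratio within library mean plus 5 SD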;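 further: higher score means more depolarization so channel activation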
TRPC4 act = activators of mouse TRPC4 channel, primary screen, Fluo4 calcium, HEK293 TRPC4beta/mu-opioid cells; AID 2237, 2010; Fluo4 calcium fluorescence; stronger effect = higher value; actives 0.49% (n = 310,000); Short transient receptor potential channel 4 (Mus musculus), Q9QUQ5; B-score at 10 µM;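 active means B-score above 5 SD of library B-scores, and initial fluorescence ratio not above library mean plus 5 SD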;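 further: positive B-score marks a calcium rise read as TRPC4 activation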
Target sequence (Q9QUQ5 whole entry, looked up): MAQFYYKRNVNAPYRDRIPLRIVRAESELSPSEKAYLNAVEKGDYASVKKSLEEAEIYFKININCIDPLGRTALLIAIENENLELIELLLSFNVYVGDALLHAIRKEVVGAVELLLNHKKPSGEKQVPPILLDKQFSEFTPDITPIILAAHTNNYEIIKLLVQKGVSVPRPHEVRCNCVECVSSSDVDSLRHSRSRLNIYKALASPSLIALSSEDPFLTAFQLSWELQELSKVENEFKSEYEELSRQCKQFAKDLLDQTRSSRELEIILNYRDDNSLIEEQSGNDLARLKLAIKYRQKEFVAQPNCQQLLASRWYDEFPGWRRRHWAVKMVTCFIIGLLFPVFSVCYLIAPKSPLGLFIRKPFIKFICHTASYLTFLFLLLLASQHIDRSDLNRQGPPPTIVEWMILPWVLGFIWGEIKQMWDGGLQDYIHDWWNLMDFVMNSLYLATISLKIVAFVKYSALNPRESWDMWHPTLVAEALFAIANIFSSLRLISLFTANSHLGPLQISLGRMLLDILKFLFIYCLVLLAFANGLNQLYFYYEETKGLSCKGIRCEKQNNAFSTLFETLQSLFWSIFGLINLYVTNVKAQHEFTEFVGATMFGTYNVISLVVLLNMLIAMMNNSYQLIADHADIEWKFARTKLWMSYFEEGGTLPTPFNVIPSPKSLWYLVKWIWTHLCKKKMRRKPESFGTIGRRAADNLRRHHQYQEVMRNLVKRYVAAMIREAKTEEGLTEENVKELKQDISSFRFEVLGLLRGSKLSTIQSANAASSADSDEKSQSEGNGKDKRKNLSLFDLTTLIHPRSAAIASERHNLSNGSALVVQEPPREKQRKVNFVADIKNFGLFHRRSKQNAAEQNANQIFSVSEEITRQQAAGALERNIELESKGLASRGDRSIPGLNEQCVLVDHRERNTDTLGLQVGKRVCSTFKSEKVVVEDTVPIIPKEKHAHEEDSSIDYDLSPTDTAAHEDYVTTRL
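Assay system: HEK293 stable line with TRPC4beta plus mu-opioid receptor; schedule: 45 min room-temperature Fluo4 loading, 110 s read; technique: kinetic Fluo4 calcium fluorescence; evaluation: integrated baseline-normalised fluorescence ratio, converted to per-well B score; controls: buffer (low) and maximal DAMGO (high)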
TRPC4 inh = inhibitors of mouse TRPC4 channel, primary screen, Fluo4 calcium, HEK293 TRPC4beta/mu-opioid cells | DAMGO-evoked Fluo4 calcium flux; stronger effect = lower value | Short transient receptor potential channel 4 (Mus musculus), Q9QUQ5 | actives 0.39% (n = 300,000) | B-score at 10 µM;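 active means B-score over 3 SD under the library average, no early fluorescence shift, positive overall ratio signal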
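Signal: kinetic Fluo4 fluorescence imaging of calcium influx. Material: stable TRPC4beta/mu-opioid receptor HEK293 cells. Probe or stimulus: DAMGO in two steps, submaximal then maximal.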
TRPC4 PAM = positive allosteric modulators of TRPC4, primary screen, cell-based, mouse TRPC4beta, HEK293 mu-opioid, Fluo-4 calcium | Short transient receptor potential channel 4 (Mus musculus), Q9QUQ5 | DAMGO EC20, Fluo-4 Ca2+ flux; stronger effect = higher value | B-score at 10 µM | actives 0.42% (n = 310,000) | AID 2227, 2009;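 active means B-score of calcium response area above 5 SD of library B-scores, with initial fluorescence ratio within 5 SD of library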;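 further: B-score of integrated fluorescence ratio over time as area under calcium response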
TRPC4 sel inh 2 = second selectivity test of TRPC6 inhibitors: effect on mouse TRPC4 | shares compounds with TRPC6 inhibitor | HEK293 TRPC4/MOR, membrane potential dye fluorescence; channel activated by saturating DAMGO dose | inhibition, % at 10 µM | actives 42% (n = 920) | AID 2776;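 active means compounds whose fluorescence signal differed from control wells by over 3 SD, either direction, in both duplicate plates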
TRPC4 spec = mouse TRPC4 modulation by TRPC6 hits, confirmation, selectivity assay for TRPC6 inhibitor project, cell-based, HEK293 TRPC4/mu-opioid, membrane potential dye | activity change, negative = inhibition, % at 10 µM | shares compounds with TRPC6 inhibitor | AID 2777, 2010 | actives 61% (n = 920) | membrane potential fluorescence;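 active means rise or fall in signal beyond 3 SD of buffer-only wells in both replicate plates, either sign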;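 further: integrated kinetic ratio of fluorescence range over baseline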
HEK293 MPD ctr 2-1 = nonspecific membrane potential effects, parental HEK293, confirmation, counter-screen for TRPC6 inhibitor project, cell-based, second counter screen | shares compounds with TRPC6 inhibitor | parental HEK293 membrane potential dye fluorescence; maximal acetylcholine challenge after compound addition | signal change vs control, % at 10 µM | actives 31% (n = 920);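 active means membrane potential signal moving either way by over 3 SD of the maximum-effect control, in both duplicate plates, meaning non-specific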
HEK293 MPD ctr-1 = membrane potential modulation in parental HEK293, confirmation, counter-screen for TRPC6 inhibitor project, cell-based. shares compounds with TRPC6 inhibitor. membrane potential signal change, % at 10 µM. parental HEK293 membrane potential dye fluorescence. actives 60% (n = 920);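 active means membrane potential signal shifting up or down by more than 3 SD of buffer-only wells, on both duplicate plates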
HEK293 MPD ctr-2 = parental HEK293 membrane potential modulation, confirmation, counter-screen for TRPC6 modulator project, cell-based. shares compounds with TRPC6 inhibitor. membrane potential dye fluorescence. membrane potential signal change, % at 10 µM. actives 51% (n = 2,400). AID 488924, 2010;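 active means membrane potential signal moves up or down beyond 5 SD from buffer-only wells, on both duplicate plates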
HEK293 MPD ctr 2-2 = parental HEK293 nonspecific activity of TRPC6 modulators, second screen. shares compounds with TRPC6 inhibitor. membrane potential dye fluorescence; after compound, maximal acetylcholine stimulation. inhibition, % at 10 µM. actives 14% (n = 2,400). AID 488926;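 active means membrane potential signal drops by more than 5 SD from the mean control signal, in both duplicate plates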;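 further: plate controls were acetylcholine ECmax control wells for no effect and buffer only wells for full effect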
TRPC4/MOR mod = TRPC4 modulation by TRPC6 hit compounds, confirmation, selectivity assay for TRPC6 modulator project, cell-based, HEK293 TRPC4/mu-opioid, membrane potential dye, mouse; shares compounds with TRPC6 inhibitor; membrane potential fluorescence; percent change from control (negative = decrease, positive = increase), % at 10 µM; actives 69% (n = 2,400);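 active means membrane potential signal moved up or down beyond 5 SD of buffer control wells, in both duplicate plates, actives on both sides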;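 further: plate controls were assay buffer wells for no effect and DAMGO maximal-effect wells for full effect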
TRPC4 ctr inh 2 = mouse TRPC4 off-target activity of TRPC6 modulators, second screen. inhibition, % at 10 µM. actives 55% (n = 2,400). shares compounds with TRPC6 inhibitor. AID 488928. HEK293 TRPC4/mu-opioid, membrane potential dye fluorescence; stimulated with maximal-effect DAMGO;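 active means drop in membrane potential signal beyond 5 SD of the control wells in both duplicate plates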;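 further: TRPC4 counter screen for TRPC6 hits run under conditions tuned for TRPC6 not TRPC4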
TRPC6 inh conf = mouse TRPC6 channel inhibitors, confirmation, HEK293 cells, membrane potential dye, duplicate | shares compounds with TRPC6 inhibitor | ACh-evoked depolarization | inhibition, % at 10 µM | actives 43% (n = 3,300);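 active means fluorescence ratio falls more than 5 SD below the full-stimulation control mean, in both duplicate runs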;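 further: integrated fluorescence ratio of peak minus minimum over baseline after agonist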
TRPC6 act confirm = mouse TRPC6 channel activators, confirmation, HEK293 cells, membrane potential dye, duplicate. shares compounds with TRPC6 inhibitor. HEK293-TRPC6 membrane potential dye fluorescence, FDSS. activation, % at 10 µM. actives 11% (n = 2,800). AID 488961, 2010;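 active means ratio signal rise beyond 5 SD above unstimulated control wells' mean, seen in both duplicate runs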;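 further: plate controls were buffer EC0 wells for no effect and acetylcholine ECmax response for full effect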
Starred values were filed as active, the others as inactive; i = inactive; . = no result shown.

SMILES	TRPC6 inhibitor	TRPC6 act	TRPC4 act	TRPC4 inh	TRPC4 PAM	HEK293 MPD ctr-2	HEK293 MPD ctr 2-2	TRPC4/MOR mod	TRPC4 ctr inh 2	TRPC6 inh conf	TRPC6 act confirm	others
N#Cc1cc2[nH]c3ccccc3c2[n+](-c2ccc([N+](=O)[O-])cc2)c1N	-9.93*	i	i	i	i	-321.5%*	94.0%*	-18.5%*	97.0%*	75.0%*	i
COc1cc(-c2nnc(-c3ccc(S(=O)(=O)c4ccccc4)cc3)o2)cc(OC)c1OC	i	i	i	i	i	.	.	.	.	.	.
CC[C@H](C)[C@H](NC(=O)CNC(=O)COc1cc2c(c3oc(=O)cc(C)c13)CCC(C)(C)O2)C(=O)O	i	i	i	i	i	.	.	.	.	.	.
C/C=C/c1ccc(OCC(=O)Nc2ccncc2)c(OC)c1	i	i	i	i	i	.	.	.	.	.	.
O=C(NCCNC(=O)c1cccc(O)c1)c1cccc(O)c1	i	i	i	i	i	.	.	.	.	.	.
O=[N+]([O-])c1cccc(OCCN2CCC(Cc3ccccc3)CC2)c1	-8.45*	i	i	i	i	.	.	.	.	61.5%*	i	TRPC4 sel inh 2=33.0%*;TRPC4 spec=i;HEK293 MPD ctr 2-1=i;HEK293 MPD ctr-1=i
CC(C)CC(C(=O)OCC(=O)c1c(N)n(C)c(=O)n(C)c1=O)N1C(=O)c2ccccc2C1=O (stereo unspecified)	i	i	i	i	i	.	.	.	.	.	.
COC(=O)c1ccc2c(c1)C(C)(C)C(/C=C/c1ccccc1O)=[N+]2C	-10.3*	i	i	i	i	410.0%*	199.0%*	-207.5%*	99.0%*	106.5%*	i
COCCn1c(CN2CCN(C(c3ccccc3)c3ccccc3)CC2)nc2c1c(=O)n(C)c(=O)n2C	i	i	i	i	i	.	.	.	.	.	.
CCOC(=O)c1cnc2ccc(C)cc2c1NCCO	-8.18*	i	i	i	i	.	.	.	.	i	i	TRPC4 sel inh 2=i;TRPC4 spec=-11.6%*;HEK293 MPD ctr 2-1=6.5%*;HEK293 MPD ctr-1=-279.0%*
Cc1ccc(S(=O)(=O)NCCNc2ccc([N+](=O)[O-])cc2)cc1	-5.63*	i	i	i	i	i	i	-14.0%*	i	i	i
CCN(CC)S(=O)(=O)c1ccc2oc(C(=O)NC3CCCc4ccccc43)c(C)c2c1 (stereo unspecified)	i	i	i	i	i	.	.	.	.	.	.
COc1c2ccoc2nc2c(OC)c(O)ccc12	i	i	i	i	i	.	.	.	.	.	.
N#Cc1c(N2CCCC(O)C2)nc(N)c2c(N)nc3c(c12)CC(=O)N3C12CC3CC(CC(C3)C1)C2 (stereo unspecified)	-6.11*	i	i	i	i	i	i	i	i	i	i
O=C(c1cc2nc(-c3ccco3)cc(C(F)(F)F)n2n1)N1CCN(Cc2ccccc2)CC1	-6.65*	i	i	i	i	.	.	.	.	i	i	TRPC4 sel inh 2=i;TRPC4 spec=5.7%*;HEK293 MPD ctr 2-1=227.0%*;HEK293 MPD ctr-1=2.3%*
CC(C)Cn1cc(C(=O)NC2CCN(Cc3ccccc3)CC2)c2c3ccccc3n(C)c2c1=O	i	i	i	i	i	.	.	.	.	.	.
COc1ccc(C2CC(=O)c3cnc(N4CCc5ccccc54)nc3C2)cc1OC (stereo unspecified)	i	i	i	i	i	.	.	.	.	.	.
COc1cc(C(=O)Nc2ccc(N(C)C)cc2)cc(OC)c1OC	-6.4*	i	i	i	i	i	i	i	i	i	i
OC(C#CCN1CCCC1)(c1ccccc1)c1ccccc1	-8.7*	i	i	i	i	.	.	.	.	65.9%*	.	TRPC4 sel inh 2=i;TRPC4 spec=2.5%*;HEK293 MPD ctr 2-1=-13.5%*;HEK293 MPD ctr-1=5.6%*
Cc1ccc(S(=O)(=O)NCCNC(=O)c2ccc(C)nc2)cc1	-6.32*	i	i	i	i	i	i	i	i	i	.
COc1ccccc1N1CC(O)=C(c2nc3ccccc3c(=O)[nH]2)C1=N	-4.98*	i	i	i	i	i	i	9.0%*	i	i	.
CN1C(=O)C(N=Nc2ccccc2C(=O)O)N(C)C1=S (stereo unspecified)	i	20.1*	i	i	i	438.0%*	i	80.5%*	i	i	198.5%*
S=C(NCCN1CCOCC1)N/N=C/c1c2ccccc2cc2ccccc12	-5.15*	i	i	i	i	260.0%*	i	-22.5%*	i	i	i
COC(=O)c1[nH]c2ccc(Br)cc2c1NC(=O)C(C)N1CCN(C2CCCCC2)CC1 (stereo unspecified)	-7.62*	i	i	i	i	.	.	.	.	88.1%*	i	TRPC4 sel inh 2=42.5%*;TRPC4 spec=-17.9%*;HEK293 MPD ctr 2-1=29.0%*;HEK293 MPD ctr-1=-144.5%*
C/C(=N\NC(=O)CO/N=C(\C)c1cccs1)c1ccc(N)cc1	i	i	i	i	i	.	.	.	.	.	.

Compound activity: PubChem BioAssay, Johns Hopkins Ion Channel Center
